Assay results collected from several papers.
Lines come from different studies, so protocols differ.
Target: Serine/threonine-protein kinase Chk1 (CHEK1, Homo sapiens, UniProt O14757)
One construct used (O14757 1-476): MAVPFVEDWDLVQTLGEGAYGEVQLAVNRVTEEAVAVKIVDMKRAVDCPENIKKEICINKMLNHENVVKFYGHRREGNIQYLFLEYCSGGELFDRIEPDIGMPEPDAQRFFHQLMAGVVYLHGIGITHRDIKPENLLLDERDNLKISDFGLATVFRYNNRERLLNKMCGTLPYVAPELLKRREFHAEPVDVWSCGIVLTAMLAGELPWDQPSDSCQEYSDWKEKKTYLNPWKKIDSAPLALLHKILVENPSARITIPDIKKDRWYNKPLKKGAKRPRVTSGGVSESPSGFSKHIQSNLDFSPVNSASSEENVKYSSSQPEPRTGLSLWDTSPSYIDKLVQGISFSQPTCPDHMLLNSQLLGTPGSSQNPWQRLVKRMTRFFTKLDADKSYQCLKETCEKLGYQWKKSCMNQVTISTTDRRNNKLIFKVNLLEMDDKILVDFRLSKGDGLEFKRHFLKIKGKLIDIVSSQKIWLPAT

Compound | assay | setting | measurement | result
C[C@H]1CC[C@H](n2c3cnccc3c3cnc(Nc4ccc5c(n4)CCN(C(=O)CO)C5)nc32)CC1 | cell-free assay | 1 µM | remaining signal | 93%
CC#CC(=O)N1CCC[C@H]1c1nc(-c2ccc(C(=O)Nc3ccccn3)cc2)c2c(N)nccn12 | enzyme activity, inhibitor | 1 µM | inhibition | 20%
COc1ccc2oc(-c3ccc4nc(N)oc4c3)c/c(=N\c3ccccc3NC(=O)CCN)c2c1 | binding | 1 µM | remaining binding | 87%
C=CC(=O)N1CCC[C@@H](n2nc(-c3ccc(Oc4ccccc4)cc3)c3c(N)ncnc32)C1 | enzyme activity, inhibitor | 1 µM | inhibition | 10%
C#Cc1cnc(Nc2ccnc(CO)c2)nc1Nc1ccccc1S(C)(=O)=NC#N (stereo not drawn) | cell-free assay | 1 µM | remaining signal | 38%
CCCCC(=O)Nc1ccc(-c2ccc3ncn(CCC)c(=O)c3c2)cn1 | binding, competition with immobilised ligand | 0.5 µM | remaining binding | 86%
COc1ccc2[nH]c3c4[nH]c5ccc(OC)cc5c4c4c(c3c2c1)C(=O)NC4=O | binding | 1 µM | remaining binding | 12%
C1=C/COCc2cc(ccc2OCCN2CCCC2)Nc2nccc(n2)-c2cccc(c2)COC/1 | cell-free assay | 0.1 µM | remaining signal | 100%
N#Cc1ccc(NC(=O)Nc2ccccc2)cc1 | cell-free assay, competition with immobilised ligand | 25 µM | remaining binding | 91%
